# ChEMBL document CHEMBL1122782, “Bulky amine analogues of ketoprofen: potent antiinflammatory agents” (J Med Chem, 1984)
# Key:
# Format in all cases: functional
# Rattus norvegicus [1] = assay: Antiinflammatory efficacy is measured by the percent inhibition of paw volume during the 3 week adjuvant arthritis test at 0.08 mM/kg (24.6 mg)
# Method in brief: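 Male Sprague-Dawley rats (200–230 g) were used in groups of eight. Each received 0.1 mL of 0.6% M. butyricum in heavy mineral oil into the plantar tissue of one hind paw. Daily oral gavage in 1% gum tragacanth or corn oil-water emulsion began on the injection day and ran 21 days. Total hind paw volume was measured by mercury displacement, and inhibition was taken versus vehicle-treated adjuvant controls.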
# Rattus norvegicus [2] = assay: Ulcerogenicity was measured in stomach during the 3 week adjuvant arthritis test, no of animals with ulcers out of 8 animals tested at 0.41 mM/kg (126 mg) was reported
# Method in brief: (§1)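 Male Sprague-Dawley rats (200–230 g) were injected in the plantar tissue of one hind paw with 0.1 mL of 0.6% M. butyricum suspension in heavy mineral oil. Daily oral gavage began on the day of adjuvant injection and ran for the 21 days, with drug suspended in 1% gum tragacanth or a corn oil-water emulsion. At the end the rats were sacrificed and the small intestine and stomach were examined for ulcers. Results are given as animals with ulcers/animals tested.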
# Rattus norvegicus [3] = assay: Ulcerogenicity was measured in intestine during the 3 week adjuvant arthritis test, no of animals with ulcers out of 72 animals tested at 0.08 mM/kg (24.6 mg) was reported
# Method in brief: (§2)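 In the 21-day adjuvant arthritis model, male Sprague-Dawley rats (200–230 g) received an M. butyricum mineral-oil suspension into one hind paw. They were dosed daily by gavage from the day of injection. At the end of the study the rats were killed, and the small intestines were examined for ulcers. Results are given as the number of ulcerated animals over the number tested.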
# Rattus norvegicus [4] = assay: Ulcerogenicity was measured in intestine during the 3 week adjuvant arthritis test, no of animals with ulcers out of 8 animals tested at 0.41 mM/kg (126 mg) was reported; method in brief: as §1
# Rattus norvegicus [5] = assay: Antiinflammatory efficacy is measured by the weight gain in rats during the 3 week adjuvant arthritis test at 0.50 mM/kg (154 mg)
# Method in brief: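 Male Sprague-Dawley rats (200–230 g), eight per group, received 0.1 mL of 0.6% M. butyricum in heavy mineral oil (negative controls: mineral oil) into one hind-paw plantar tissue. Daily gavage in 1% gum tragacanth or corn oil-water emulsion began on the injection day, for 21 days. Weight gain is expressed as (treated − adjuvant control)/(negative control − adjuvant control) × 100.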
# Rattus norvegicus [6] = assay: The percent inhibition was calculated from the average differences in hind paw volume between the adjuvant injected controls and the adjuvant-injected medicated rats at 0.08 mmol/kg; 60-69; settings: Rattus norvegicus
# Rattus norvegicus [7] = assay: Ulcerogenicity was measured in stomach during the 3 week adjuvant arthritis test, no of animals with ulcers out of 55 animals tested at 0.50 mM/kg (154 mg) was reported; method in brief: as §1
# Rattus norvegicus [8] = assay: Ulcerogenicity was measured in stomach during the 3 week adjuvant arthritis test, no of animals with ulcers out of 72 animals tested at 0.08 mM/kg (24.6 mg) was reported; method in brief: as §1
# Rattus norvegicus [9] = assay: Antiinflammatory efficacy is measured by the weight gain in rats during the 3 week adjuvant arthritis test at 0.08 mM/kg (24.6 mg)
# Method in brief: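 Rats were adjuvant-injected (M. butyricum in mineral oil, one hind paw) or given a mineral-oil placebo. They were dosed by gavage daily for 21 days from the injection day, with vehicle only for both control groups, then weighed at the end. Weight gain % = (treated − adjuvant control)/(negative control − adjuvant control) × 100.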
# Rattus norvegicus [10] = assay: Ulcerogenicity was measured in intestine during the 3 week adjuvant arthritis test, no of animals with ulcers out of 55 animals tested at 0.50 mM/kg (154 mg) was reported; method in brief: as §2
# Rattus norvegicus [11] = organism: Rattus norvegicus; assay: Compound was evaluated for highest non-ulcerogenic dose (less than 50% ulcer incidence); settings: read-out: ED50
# Method in brief: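 Taken from the 21-day adjuvant arthritis test in male Sprague-Dawley rats dosed orally each day from the day of adjuvant injection. Small intestines and stomachs were examined for ulceration at the end. The value is the highest dose giving less than 50% ulcer incidence.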
# Rattus norvegicus [12] = assay: The mean increase in paw volume was compared between drug treated groups and placebo to calculate the percent inhibition in rats at 0.08 mmol/kg by carrageenan Edema Assay; 40-49
smiles,measurement,setting,value
CCCCC1C(=O)N(c2ccccc2)N(c2ccccc2)C1=O [PHENYLBUTAZONE],Inhibition,Rattus norvegicus [1],66%
same,Ulcerogenic index,Rattus norvegicus [2],3
same,Ulcerogenic index,Rattus norvegicus [3],11
same,Ulcerogenic index,Rattus norvegicus [4],2
same,Weight gain,Rattus norvegicus [5],41%
same,inhibition in vivo at 80 µmol/kg,Rattus norvegicus [6],60%
same,Ulcerogenic index,Rattus norvegicus [7],17
same,Ulcerogenic index,Rattus norvegicus [8],14
same,Weight gain,Rattus norvegicus [9],21%
same,Ulcerogenic index,Rattus norvegicus [10],36
same,highest non-ulcerogenic dose,Rattus norvegicus [11],40 µmol/kg
same,inhibition in vivo at 80 µmol/kg,Rattus norvegicus [12],40%
